Assay results collected from several papers.
Each line is one published result; the experiments were not run side by side.
Target: Mitogen-activated protein kinase kinase kinase kinase 3 (MAP4K3, Homo sapiens, UniProt Q8IVH8)
Residues used in one study (Q8IVH8 1-894): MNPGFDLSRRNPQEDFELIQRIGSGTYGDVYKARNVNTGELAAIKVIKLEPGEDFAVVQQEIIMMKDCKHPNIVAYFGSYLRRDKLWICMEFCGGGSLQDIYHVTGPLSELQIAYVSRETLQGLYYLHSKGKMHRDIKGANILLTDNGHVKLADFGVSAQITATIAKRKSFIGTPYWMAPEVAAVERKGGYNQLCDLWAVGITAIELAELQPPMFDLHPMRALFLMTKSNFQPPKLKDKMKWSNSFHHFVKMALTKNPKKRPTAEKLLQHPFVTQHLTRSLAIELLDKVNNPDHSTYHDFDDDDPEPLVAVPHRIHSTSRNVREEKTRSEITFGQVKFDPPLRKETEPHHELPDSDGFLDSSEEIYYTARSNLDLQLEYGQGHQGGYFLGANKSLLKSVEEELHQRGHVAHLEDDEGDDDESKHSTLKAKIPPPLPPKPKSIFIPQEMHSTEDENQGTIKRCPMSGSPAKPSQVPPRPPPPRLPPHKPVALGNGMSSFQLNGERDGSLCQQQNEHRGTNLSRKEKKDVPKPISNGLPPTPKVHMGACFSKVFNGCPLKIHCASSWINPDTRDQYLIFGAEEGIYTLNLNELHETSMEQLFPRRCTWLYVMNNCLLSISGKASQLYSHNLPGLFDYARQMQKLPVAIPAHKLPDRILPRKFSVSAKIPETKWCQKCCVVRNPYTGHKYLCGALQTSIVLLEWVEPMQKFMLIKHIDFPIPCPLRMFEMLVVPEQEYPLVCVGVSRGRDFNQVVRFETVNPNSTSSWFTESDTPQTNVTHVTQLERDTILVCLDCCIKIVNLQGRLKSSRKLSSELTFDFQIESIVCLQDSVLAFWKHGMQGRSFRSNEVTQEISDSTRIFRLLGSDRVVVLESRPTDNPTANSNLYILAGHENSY

c1ccc(CNc2nc(N3CCOc4ccccc43)nc3c2CCCC3)cc1
inhibition (target engagement in cells, inhibitor, chemoproteomics; 20 mM): 3.3%

FC(F)(F)Oc1cccc(-c2cnc3ccc(-c4ccncc4)nn23)c1
activity vs control (enzyme activity, inhibitor, radiometric; 1 µM): 54%

COc1cc(/C=C/C(=O)CC(=O)/C=C/c2ccc(O)c(OC)c2)ccc1O
activity vs control (enzyme activity, inhibitor; 1 µM): 87%

CNC(=O)c1ccc(Nc2ncc(C(F)(F)F)c(NCc3nccnc3N(C)S(C)(=O)=O)n2)cc1
remaining binding (cell-free assay, competition with immobilised ligand; 0.1 µM): 95%

Cc1ccc(C(=O)NCc2ccsc2)cc1C#Cc1cn(C(C)C)c2ncnc(N)c12
activity vs control (enzyme activity, inhibitor; 1 µM): 54%

O=C(Nc1cnn(-c2csc(C(=O)NC3COC3)c2)c1)Nc1c(F)cccc1Cl
remaining activity (enzyme activity, inhibitor; 5 µM): 100%

CC(=O)c1c(NS(C)(=O)=O)c2cc(-c3ccc(Cl)cc3)c(-c3ccc(Cl)cc3Cl)nc2n(C)c1=O
remaining binding (cell-free assay, competition with immobilised ligand; 1 µM): 99%

COc1cc(Nc2cnc(C#N)c(O[C@H](C)CN(C)C)n2)ncc1-c1cnn(C)c1
remaining activity (enzyme activity, inhibitor, radiometric; 1 µM): 45%

CCCCNc1ncc2c(-c3ccc(F)cc3)nn(C[C@H]3CC[C@H](N)CC3)c2n1
inhibition (target engagement in cells, inhibitor, chemoproteomics; 20 mM): 44.6%

CCCCN(CCCC)C(=O)CN1C[C@H](c2cc(OC)c3c(c2)OCO3)[C@@H](C(=O)O)[C@@H]1CC(C)(C)CCC
remaining binding (cell-free assay, competition with immobilised ligand; 1 µM): 100%

COc1cc(Cl)c(C(=O)N[C@@H](CN[C@H]2CC[C@@H](N)CC2)Cc2ccc(C#N)cc2)cc1-c1ccc(CN[C@H](C)c2ccc(C)cc2)o1
remaining activity (enzyme activity, inhibitor; 1 µM): 98%

CN1CC(Oc2cnc(C#N)cc2-c2ccn3nc(NC(=O)C4CC4)cc3c2)C1
inhibition (enzyme activity, inhibitor; 1 µM): -4%

Cc1ccc(C(=O)Nc2ccc(CN3CCN(C)CC3)c(C(F)(F)F)c2)cc1C#Cc1cnc2cccnn12
remaining activity (enzyme activity, inhibitor; 23.5 nM): 89%

Cc1sc(C(=O)NC2COC2)cc1-n1cc(NC(=O)Nc2c(F)cccc2Cl)cn1
remaining activity (enzyme activity, inhibitor; 10 µM): 118%

Nc1ncnc2occ(-c3ccc(NC(=O)Nc4cc(C(F)(F)F)ccc4F)cc3)c12
remaining signal (cell-free assay, inhibitor; 20 µM): 0.8%
